# ChEMBL document CHEMBL1759943, “Design and synthesis of novel enhanced water soluble hydroxyethyl analogs of combretastatin A-4” (Bioorg Med Chem Lett, 2011)
# How the values were obtained:
# [1] = tested on: B16; experiment: Antiproliferative activity against mouse B16 cells after 72 hrs by MTT assay; type: functional, cell-based; conditions: B16, 72 h
# Summary of the method: (§1)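 Murine L1210 lymphoma and B16 melanoma cells in culture were given 72-h continuous exposure to compound, and viability was read by MTT assay. IC50 was taken as the readout.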
# [2] = tested on: L1210; experiment: Antiproliferative activity against mouse L1210 cells after 72 hrs by MTT assay; type: functional, cell-based; conditions: L1210, 72 h; summary of the method: as §1
# [3] = tested on: EKVX; experiment: Cytotoxicity against human EKVX cells; type: functional
# [4] = tested on: SF-295; experiment: Cytotoxicity against human SF295 cells; type: functional
# [5] = tested on: SK-MEL-2; experiment: Cytotoxicity against human SK-MEL-2 cells; type: functional
# [6] = tested on: MCF7; experiment: Cytotoxicity against human MCF7 cells; type: functional
# [7] = tested on: A549; experiment: Cytotoxicity against human A549 cells; type: functional
# [8] = tested on: UACC-62; experiment: Cytotoxicity against human UACC62 cells; type: functional
# [9] = tested on: Mus musculus; experiment: Toxicity in DBA2 mouse assessed as change in body weight at 75 mg/kg, ip administered once daily on day 1, 5, 9, 13, 17; type: organism-based; parameters: dose 75 mg/kg, route intraperitoneal; conditions: in vivo
# Summary of the method: (§2)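 Healthy, non-tumor-bearing female DBA2 mice given 75 mg/kg on days 1, 5, 9, 13 and 17. Toxicity was judged at the end of the experiment from body weight change, blood cell counts, and the gross color and texture of the kidneys, liver and spleen.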
# [10] = tested on: U-251; experiment: Cytotoxicity against human U251 cells; type: functional
# [11] = tested on: HCC 2998; experiment: Cytotoxicity against human HCC2998 cells; type: functional
# [12] = tested on: A10; experiment: Disruption of microtubule organization in rat A10 cells assessed as loss of interphase microtubules; type: functional, cell-based
# [13] = tested on: MDA-MB-468; experiment: Cytotoxicity against human MDA-MB-468 cells; type: functional
# [14] = tested on: SK-OV-3; experiment: Cytotoxicity against human SKOV3 cells; type: functional
# [15] = tested on: NCI-H522; experiment: Cytotoxicity against human NCI-H522 cells; type: functional
# [16] = tested on: COLO 205; experiment: Cytotoxicity against human COLO205 cells; type: functional
# [17] = tested on: PC-3; experiment: Cytotoxicity against human PC3 cells; type: functional
# [18] = tested on: UO-31; experiment: Cytotoxicity against human UO31 cells; type: functional
# [19] = tested on: ACHN; experiment: Cytotoxicity against human ACHN cells; type: functional
# [20] = tested on: CCRF-CEM; experiment: Cytotoxicity against human CCRF-CEM cells; type: functional
# [21] = tested on: OVCAR-4; experiment: Cytotoxicity against human OVCAR4 cells; type: functional
# [22] = tested on: MDA-MB-435; experiment: Ratio of EC50 for disruption of interphase microtubule organization in rat A10 cells to IC50 for human MDA-MB-435 cells; type: functional
# [23] = tested on: RPMI-8226; experiment: Cytotoxicity against human RPMI8226 cells; type: functional
# [24] = tested on: HOP-62; experiment: Cytotoxicity against human HOP62 cells; type: functional
# [25] = tested on: TK-10; experiment: Cytotoxicity against human TK10 cells; type: functional
# [26] = tested on: 786-0; experiment: Cytotoxicity against human 786-0 cells; type: functional
# [27] = tested on: HL-60; experiment: Cytotoxicity against human HL60 cells; type: functional
# [28] = tested on: NCI-H226; experiment: Cytotoxicity against human NCI-H226 cells; type: functional; conditions: NCI-H226, read-out: pGI50 (converted)
# [29] = tested on: HCT-116; experiment: Cytotoxicity against human HCT116 cells; type: functional
# [30] = tested on: UACC-257; experiment: Cytotoxicity against human UACC257 cells; type: functional; conditions: UACC-257, read-out: pGI50 (converted)
# [31] = tested on: Mus musculus; experiment: Toxicity in DBA2 mouse assessed as change in color and texture of spleen at 75 mg/kg, ip administered once daily on day 1, 5, 9, 13, 17; type: organism-based; parameters: dose 75 mg/kg, route intraperitoneal; conditions: in vivo; summary of the method: as §2
# [32] = Cytotoxicity against human RXF 393NL cells; type: functional
# [33] = tested on: Mus musculus; experiment: Toxicity in DBA2 mouse assessed as change in blood cell count at 75 mg/kg, ip administered once daily on day 1, 5, 9, 13, 17; type: organism-based; parameters: dose 75 mg/kg, route intraperitoneal; conditions: in vivo; summary of the method: as §2
# [34] = tested on: SK-MEL-28; experiment: Cytotoxicity against human SK-MEL-28 cells; type: functional; conditions: SK-MEL-28, read-out: pGI50 (converted)
# [35] = tested on: KM12; experiment: Cytotoxicity against human KM12 cells; type: functional
# [36] = tested on: OVCAR-8; experiment: Cytotoxicity against human OVCAR8 cells; type: functional
# [37] = tested on: MDA-MB-231; experiment: Cytotoxicity against human MDA-MB-231 cells; type: functional
# [38] = tested on: M14; experiment: Cytotoxicity against human M14 cells; type: functional
# [39] = Cytotoxicity against human Hs 578T cells; type: functional
# [40] = tested on: Mus musculus; experiment: Toxicity in DBA2 mouse assessed as change in color and texture of liver at 75 mg/kg, ip administered once daily on day 1, 5, 9, 13, 17; type: organism-based; parameters: dose 75 mg/kg, route intraperitoneal; conditions: in vivo; summary of the method: as §2
# [41] = tested on: LOX IMVI; experiment: Cytotoxicity against human LOXIMVI cells; type: functional
# [42] = tested on: BT-549; experiment: Cytotoxicity against human BT549 cells; type: functional
# [43] = tested on: SF-268; experiment: Cytotoxicity against human SF268 cells; type: functional
# [44] = tested on: SK-MEL-5; experiment: Cytotoxicity against human SK-MEL-5 cells; type: functional
# [45] = tested on: SN12C; experiment: Cytotoxicity against human SN12C cells; type: functional
# [46] = tested on: A498; experiment: Cytotoxicity against human A498 cells; type: functional
# [47] = tested on: MOLT-4; experiment: Cytotoxicity against human MOLT4 cells; type: functional
# [48] = tested on: NCI-H460; experiment: Cytotoxicity against human NCI-H460 cells; type: functional
# [49] = tested on: L1210; experiment: Antitumor activity against mouse L1210 cells xenografted in DBA2 mouse assessed as reduction in tumor volume at 75 mg/kg, ip administered once daily on day 1, 3, 5, 7, 9, 11, 13, 15, 17 measured on day 19 relative to control; type: functional; parameters: scale not given: the % may be the effect or the level left; conditions: route intraperitoneal
# Summary of the method: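 Female DBA2 mice were inoculated with L1210 leukemia cells on the right flank. Compound was given ip at 75 mg/kg once on each of days 1, 3, 5, 7, 9, 11, 13, 15 and 17 after inoculation, in 100 µL injections; controls got vehicle alone. Tumor volume was compared with vehicle controls on day 19.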
# [50] = tested on: IGROV-1; experiment: Cytotoxicity against human IGROV1 cells; type: functional
# [51] = tested on: NCI/ADR-RES; experiment: Cytotoxicity against human NCI/ADR-RES cells; type: functional
# [52] = tested on: DU-145; experiment: Cytotoxicity against human DU145 cells; type: functional
# [53] = tested on: NCI-H322M; experiment: Cytotoxicity against human NCI-H322M cells; type: functional
# [54] = tested on: HOP-92; experiment: Cytotoxicity against human HOP92 cells; type: functional
# [55] = tested on: HT-29; experiment: Cytotoxicity against human HT-29 cells; type: functional
# [56] = tested on: SW-620; experiment: Cytotoxicity against human SW620 cells; type: functional
# [57] = tested on: CAKI-1; experiment: Cytotoxicity against human Caki1 cells; type: functional
# [58] = tested on: OVCAR-3; experiment: Cytotoxicity against human OVCAR3 cells; type: functional
# [59] = tested on: MDA-MB-435; experiment: Cytotoxicity against human MDA-MB-435 cells; type: functional, cell-based
# [60] = tested on: Mus musculus; experiment: Toxicity in DBA2 mouse assessed as change in color and texture of kidney at 75 mg/kg, ip administered once daily on day 1, 5, 9, 13, 17; type: organism-based; parameters: dose 75 mg/kg, route intraperitoneal; conditions: in vivo; summary of the method: as §2
# [61] = tested on: HCT-15; experiment: Cytotoxicity against human HCT15 cells; type: functional
# [62] = tested on: K562; experiment: Cytotoxicity against human K562 cells; type: functional
# [63] = Aqueous solubility of the compound after 6 hrs; type: physicochemical
# Summary of the method: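 Solubility was measured with a modified filter-plate protocol, assay maximum 500 µM. Each compound had its own standard curve, diluted into 80:20 aqueous buffer:acetonitrile at 5% DMSO (v/v) final. The aqueous sample was mixed 6 h and centrifuged. Supernatant absorbance gave concentration from the standard curve.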
# [64] = tested on: NCI-H23; experiment: Cytotoxicity against human NCI-H23 cells; type: functional
# [65] = tested on: OVCAR-5; experiment: Cytotoxicity against human OVCAR5 cells; type: functional
structure (smiles),measurement,setting,value
COc1ccc(/C=C(/c2cc(OC)c(OC)c(OC)c2)C(C)O)cc1OC (centres undefined),IC50,[1],> 100 µM
same,IC50,[2],69 µM
COc1cc(/C(=C/c2cccc([N+](=O)[O-])c2)C(C)O)cc(OC)c1OC (centres undefined),IC50,[1],> 100 µM
same,IC50,[2],> 100 µM
COc1ccc(OC)c(/C=C(/c2cc(OC)c(OC)c(OC)c2)C(C)O)c1 (centres undefined),IC50,[1],> 100 µM
same,IC50,[2],> 100 µM
COc1ccc(/C=C(/c2cc(OC)c(OC)c(OC)c2)C(C)O)cc1O (centres undefined),GI50,[3],5.62 µM
same,GI50,[4],1.86 µM
same,GI50,[5],0.692 µM
same,GI50,[6],0.389 µM
same,GI50,[7],3.02 µM
same,GI50,[8],0.468 µM
same,Activity,[9],Non-toxic
same,IC50,[1],16.1 µM
same,GI50,[10],0.575 µM
same,GI50,[11],2.82 µM
same,EC50,[12],21.2 µM
same,GI50,[13],0.501 µM
same,GI50,[14],1.02 µM
same,GI50,[15],0.457 µM
same,GI50,[16],27.5 µM
same,GI50,[17],0.501 µM
same,GI50,[18],2.34 µM
same,GI50,[19],0.575 µM
same,IC50,[2],4.1 µM
same,GI50,[20],2.45 µM
same,GI50,[21],4.27 µM
same,Ratio,[22],24
same,GI50,[23],3.47 µM
same,GI50,[24],4.07 µM
same,GI50,[25],4.07 µM
same,GI50,[26],4.17 µM
same,GI50,[27],0.479 µM
same,GI50,[28],> 100 µM
same,GI50,[29],0.479 µM
same,GI50,[30],> 100 µM
same,Activity,[31],Non-toxic
same,GI50,[32],0.324 µM
same,Activity,[33],Non-toxic
same,GI50,[34],> 100 µM
same,GI50,[35],0.389 µM
same,GI50,[36],1.32 µM
same,GI50,[37],2.14 µM
same,GI50,[38],0.631 µM
same,GI50,[39],0.324 µM
same,Activity,[40],Non-toxic
same,GI50,[41],0.891 µM
same,GI50,[42],0.813 µM
same,GI50,[43],1 µM
same,GI50,[44],0.417 µM
same,GI50,[45],6.61 µM
same,GI50,[46],0.759 µM
same,GI50,[47],4.68 µM
same,GI50,[48],0.49 µM
same,Activity,[49],50%
same,GI50,[50],0.851 µM
same,GI50,[51],0.447 µM
same,GI50,[52],1.45 µM
same,GI50,[53],3.98 µM
same,GI50,[54],0.209 µM
same,GI50,[55],4.07 µM
same,GI50,[56],0.363 µM
same,GI50,[57],4.57 µM
same,GI50,[58],0.245 µM
same,GI50,[59],0.2 µM
same,IC50,[59],0.88 µM
same,GI50,[59]; read-out: pGI50 (converted),0.229 µM
same,Activity,[60],Non-toxic
same,GI50,[61],0.617 µM
same,GI50,[62],0.55 µM
same,solubility at 6 h,[63],479 µM
same,GI50,[64],3.72 µM
same,GI50,[65],5.62 µM
COc1cc(/C(=C/c2ccc([N+](=O)[O-])cc2)C(C)O)cc(OC)c1OC (centres undefined),IC50,[1],> 100 µM
same,IC50,[2],> 100 µM
COc1cc(/C(=C/c2ccc(C)cc2)C(C)O)cc(OC)c1OC (centres undefined),IC50,[1],> 100 µM
same,IC50,[2],33.5 µM
COc1cc(/C(=C/c2ccc(Cl)cc2)C(C)O)cc(OC)c1OC (centres undefined),IC50,[1],> 100 µM
same,IC50,[2],> 100 µM
